Consider 16 compounds from ChEMBL document CHEMBL1131102, “A new series of highly potent growth hormone-releasing peptides derived from ipamorelin” (J Med Chem, 1998).

Values joined by “and” are separate entries in the source; they are usually repeats but may differ in a detail not shown here. Equal values may be shown once. Non-standard residues stand in square brackets, D forms with d. Residues, ends and D or L forms follow the SMILES beside them. d2Nal = N[C@H](Cc1ccc2ccccc2c1)C(=O)O; 3Amb = NCc1cccc(C(=O)O)c1; Aib = CC(C)(N)C(=O)O

The species named for series [1] is Rattus norvegicus. Kind of series: Tested in vitro for GH-releasing potency against rat pituitary cells. The format is functional. The note with it: Pituitary gland cell. The method in brief: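 Rat pituitaries were trypsin-dispersed into single cells and cultured 3 days, then washed and stimulated 15 min with secretagogue. Supernatant GH was measured by rat GH SPA. EC50 came from a Hill fit of release above basal; Emax as % of GHRP-6 maximum. Mean ± SEM of 1–5 experiments.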

Series [2] concerns Rattus norvegicus. Kind of series: (§1) Tested in vivo for GH-releasing potency against anesthetized male rats. The format is functional. Further details: unit not given here. The method in brief: (§2)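 Male or female rats (250 ± 25 g) were anesthetized with pentobarbital ip (50 mg/mL, 1.2 mL/kg). After 15 min, orbital blood was taken, then compound was given as an iv tail-vein bolus (2 mL/kg) and blood sampled again at 10 min. Rat GH was assayed in heparinized plasma. At least five doses, six rats per dose. ED50 by Hill fit; Emax as % of GHRP-6.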

In series [3] the test system is Rattus norvegicus. The description is as §1. The class given is functional. The method in brief: as §2
Series [4] relates to Rattus norvegicus. Kind of series: Compound was tested in vivo for GH-releasing potency against anesthetized female rats. The class given is functional. The method in brief: as §2
In series [5] the test system is Rattus norvegicus. Kind of series: Tested in vivo for GH-releasing potency against anesthetized female rats. The format is functional. The method in brief: as §2
For series [6], the species on record is Sus scrofa. In words: (§3) Compound was tested for GH-releasing potency against female Danish slaughter swine. The format is functional. The method in brief: (§4)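 Swine with jugular catheters received single iv injections in increasing doses (range 0.03–500 nmol/kg), five doses per experiment at 24-h intervals. Vehicle was phosphate/citrate buffer diluted in saline with 0.5% porcine serum albumin. Blood was sampled from 1 h before to 3 h after dosing; pGH by ELISA. Basal-adjusted Cmax was fitted (Hill or Michaelis–Menten) for ED50; six swine.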

Series [7] in a line: Oral bioavailability in dog (Beagle). The format is ADME, organism-based, Canis lupus familiaris. The note with it: in vivo. The method in brief: (§5)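 Fasted (overnight) male and female Beagle dogs; dosed po by gavage (2.7 or 1.8 mg/kg) and iv as a hind-leg-vein bolus (0.5 mg/kg), with a 1-week washout between routes. Vehicle was citrate/phosphate buffer, pH 5.0. EDTA blood was drawn from a front-leg vein up to 6 h. Plasma compound was measured by HPLC-UV after solid-phase extraction. AUC(0–6 h); f = AUCpo·doseiv/(AUCiv·dosepo).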

Series [8] deals with Canis familiaris. Kind of series: Basal GH release was measured after 2.7 mg/kg po administration into Beagle dogs. The class given is functional, Canis lupus familiaris. The method in brief: (§6)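 Fasted (overnight) Beagle dogs were given compound in citrate/phosphate buffer, pH 5.0, either as a 0.5 mg/kg iv bolus in a hind-leg vein or by po gavage (2.7 or 1.8 mg/kg). Iv and po dosing were separated by a 1-week washout. EDTA blood was drawn from a front-leg vein at intervals up to 6 h. Plasma GH was measured by porcine GH ELISA.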

The test system of series [9] is Canis familiaris. In words: Basal GH release was measured after 0.5 mg/kg iv administration into Beagle dogs. The format is functional, Canis lupus familiaris. The method in brief: as §6
Series [10] relates to Canis familiaris. In words: Area under curve was measured after po administration into Beagle dog. The format is ADME, organism-based, Canis lupus familiaris. To be noted: in vivo. The method in brief: as §5
The subject of series [11] is Canis familiaris. Kind of series: Area under curve was measured after iv administration into Beagle dog. The format is ADME, organism-based, Canis lupus familiaris. To be noted: in vivo. The method in brief: as §5
Series [12] relates to Canis familiaris. In words: Basal GH release was measured after 1.8 mg/kg po administration into Beagle dogs. The class given is functional, Canis lupus familiaris. The method in brief: as §6
The species entered for series [13] is Sus scrofa. Described as §3. The class given is functional, organism-based. The method in brief: as §4
Where [14] appears, read: Rattus norvegicus, read-out: Emax.

For the compound `CN(C(=O)c1cccc(CN)c1)[C@H](Cc1ccc2ccccc2c1)C(=O)N(C)[C@H](Cc1ccccc1)C(N)=O`, in series [1], it took 115 nM to reach a half-maximal effect (EC50) and the Emax (in general, the maximal effect, on the per cent scale that the assay sets) is 85%.
Consider `CN(C(=O)[C@@H](Cc1ccc2ccccc2c1)NC(=O)[C@H](Cc1c[nH]cn1)NC(=O)C(C)(C)N)[C@H](Cc1ccccc1)C(=O)N[C@@H](CCCCN)C(N)=O`, for which the ED50 in series [2] is recorded as 1.8. For the same compound, in series [1], the EC50 (in general, the midpoint of the concentration-response curve) was 2 nM and the Emax stood at 100%. In addition, the Emax in series [3] stood at 90%.
With `NCCCC[C@H](NC(=O)[C@@H](Cc1ccccc1)NC(=O)[C@@H](Cc1ccc2ccccc2c1)NC(=O)c1ccc(CN)cc1)C(N)=O`, in series [1], the EC50 was 110 nM and the Emax came out at 50%.
As for `CN(C(=O)[C@@H](Cc1ccc2ccccc2c1)N(C)C(=O)c1cccc(CN)c1)[C@@H](CO)Cc1ccccc1`, in series [1], the EC50 stood at 265 nM and the Emax came out at 75%. Further, in series [4], the ED50 is more than 1000 nmol/kg.
In series [1], `CNC(=O)[C@@H](Cc1ccccc1)N(C)C(=O)[C@@H](Cc1ccc2ccccc2c1)N(C)C(=O)c1cccc(CN)c1` came in with an EC50 of 40 nM and an Emax of 110%.
Consider `C[C@H](NC(=O)[C@@H](Cc1c[nH]c2ccccc12)NC(=O)[C@@H](N)Cc1c[nH]cn1)C(=O)N[C@@H](Cc1c[nH]c2ccccc12)C(=O)N[C@H](Cc1ccccc1)C(=O)N[C@@H](CCCCN)C(N)=O` (H-H[dW]AW[dF]K-NH2), for which, in series [1], it took 2.2 nM to reach a half-maximal effect (EC50) and the Emax was 100%. The Emax in series [5] was 60% and 100%. In [6], this compound gave an ED50 of 0.0039 µmol/kg and an Emax of 100%.
The compound `C[C@H](NC(=O)[C@@H](Cc1ccc2ccccc2c1)NC(=O)[C@@H](C)N)C(=O)N[C@@H](Cc1c[nH]c2ccccc12)C(=O)N[C@H](Cc1ccccc1)C(=O)N[C@@H](CCCCN)C(N)=O` [PRALMORELIN] (H-[dA][d2Nal]AW[dF]K-NH2) gave an EC50 in [1] of 1.8 nM. Moreover, the Emax in series [1] worked out at 85%; in series [5] it was 90%; in series [5] (setting [14]), 100%; in series [6], 75%. For the same compound, the ED50 in series [6] worked out at 0.0006 µmol/kg.
In series [1], `CN(C(=O)[C@@H](Cc1ccc2ccccc2c1)NC(=O)c1cccc(CN)c1)[C@H](Cc1ccccc1)C(N)=O` displayed an EC50 of 170 nM and an Emax of 85%. The same compound returned an ED50 in [4] of more than 1000 nmol/kg.
Compound `CNCc1cccc(C(=O)N[C@H](Cc2ccc3ccccc3c2)C(=O)N[C@H](Cc2ccccc2)C(=O)N[C@@H](CCCCN)C(N)=O)c1` had an ED50 in series [2] of 65. In addition, in series [1], the EC50 amounted to 10 nM and the Emax is 85%. In addition, in [3], the Emax was found to be 30%.
Turning to `CC(C)(N)C(=O)N[C@@H](Cc1c[nH]cn1)C(=O)N[C@H](Cc1ccc2ccccc2c1)C(=O)N[C@H](Cc1ccccc1)C(=O)N[C@@H](CCCCN)C(N)=O` [IPAMORELIN] (H-[Aib]H[d2Nal][dF]K-NH2), the ED50 is 85 in series [2] and 0.0023 µmol/kg in series [6]. The same compound came in with an EC50 in [1] of 1.3 nM. The figures for the Emax in series [1], in series [3] and in series [6] were 85%, 120% and 88%, respectively. Moreover, the bioavailability (as a rule, the share of a dose that reaches the circulation, judged against a reference dose that is usually intravenous) in series [7] was found to be 4%. The “Basal GH” value in [8] amounted to 5.4 ng/mL; in [9], 1.6 ng/mL.
`NCCCC[C@H](NC(=O)[C@@H](Cc1ccccc1)NC(=O)[C@@H](Cc1ccc2ccccc2c1)NC(=O)c1ccccc1CN)C(N)=O`: in [1], the EC50 came to 85 nM and the Emax is 60%.
On the same counts, the results for `CNC(=O)[C@@H](Cc1ccccc1)N(C)C(=O)[C@@H](Cc1ccc2ccccc2c1)N(C)C(=O)[C@H](Cc1c[nH]cn1)NC(=O)C(C)(C)N` are 3.8 nM and 110%.
The compound `NCCCC[C@H](NC(=O)[C@@H](Cc1ccccc1)NC(=O)[C@@H](Cc1ccc2ccccc2c1)NC(=O)c1cccc(CN)c1)C(N)=O` (H-[3Amb][d2Nal][dF]K-NH2) returned an ED50 in [2] of more than 4800. For the same compound, the Emax in [1] came to 85%.
For `CN(C(=O)c1cccc(CN)c1)[C@H](Cc1ccc2ccccc2c1)C(=O)N(C)[C@H](Cc1ccccc1)C(=O)N[C@@H](CCCCN)C(N)=O`, in series [1], the EC50 turned out to be 5 nM. Moreover, the results for the Emax in series [1] and in [5] (setting [14]) were 80% and 100%, respectively. The same compound displayed an ED50 in series [4] of 146 nmol/kg.
In the case of `CN(C(=O)[C@H](Cc1c[nH]cn1)NC(=O)C(C)(C)N)[C@H](Cc1ccc2ccccc2c1)C(=O)N(C)[C@H](Cc1ccccc1)C(=O)N[C@@H](CCCCN)C(N)=O`, in series [1], the midpoint of the response, the EC50, lay at 1.5 nM and the Emax came to 85%. In addition, the ED50 in [4] was 14 nmol/kg.
For the compound `CN(C(=O)[C@@H](Cc1ccc2ccccc2c1)NC(=O)c1cccc(CN)c1)[C@H](Cc1ccccc1)C(=O)N[C@@H](CCCCN)C(N)=O`, the values for the AUC in series [10] and in series [11] were 48 ng·h/mL and 137 ng·h/mL, respectively. The ED50 in series [2] was 80; in series [13], 2 nM/kg. The “Basal GH” value in [12] and in series [9] was 1.2 ng/mL throughout. The compound also gave an EC50 in series [1] of 0.5 nM. Also, the figures for the Emax in series [1], in series [3] and in [6] were 80%, 90% and 70%, respectively. Further, the bioavailability in series [7] is 10%.
